# The full list was thinned out, with hits kept by preference.
# S1P4 agonist: agonists of human S1P4 receptor. AID 1509. S1P4-expressing cell line, agonist reporter assay. activation, % at 4.98 µM. hit rate 0.35% among 220,000; in the data active = activation above about 11%
# Target sequence (O95977 whole entry, looked up): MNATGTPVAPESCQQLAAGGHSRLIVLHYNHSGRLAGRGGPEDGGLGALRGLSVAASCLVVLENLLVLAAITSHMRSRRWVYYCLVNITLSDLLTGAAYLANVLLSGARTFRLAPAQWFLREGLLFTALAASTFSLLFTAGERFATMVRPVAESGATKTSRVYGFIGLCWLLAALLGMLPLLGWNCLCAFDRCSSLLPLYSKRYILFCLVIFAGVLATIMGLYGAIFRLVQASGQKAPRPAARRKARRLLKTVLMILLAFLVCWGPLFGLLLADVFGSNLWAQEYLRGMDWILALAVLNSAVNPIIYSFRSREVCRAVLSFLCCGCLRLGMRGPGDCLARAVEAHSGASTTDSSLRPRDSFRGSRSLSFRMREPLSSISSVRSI
# S1P4 antag: antagonists of human S1P4 receptor; hit rate 0.26% among 220,000; O95977; S1P4-expressing cells, antagonist mode, reporter read-out; inhibition, % at 4.98 µM; AID 1510; in the data active = inhibition above about 29%
# Mdm2 ligase inh: blocks human Mdm2 ubiquitin ligase activity; Q00987; cell-based MDM2 ubiquitination luciferase reporter, 2 h; 0 = plate control, 100 = twice control, blank-subtracted; signal enhancement, % at 5 µM; hit rate 0.11% among 210,000; AID 1230;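 active = signal enhancement of 30% or more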;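 note: luminescence tracks abundance of the self-degrading MDM2-luciferase fusion protein; higher signal means inhibition of MDM2 E3 ligase activity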
#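 Assay system: mammalian cells stably expressing self-ubiquitinating, self-degrading MDM2 E3–luciferase fusion. Quantity: 2000 cells in each well. Medium: DMEM culture medium. Compound dosing: single-point 5 µM. Timing: cell settling 4 h, compound treatment 2 h, both 37 °C. Technique: luciferase luminescence. Read-out basis: percent signal gain over controls, blank-subtracted. Benchmarks: plate controls and plate blanks.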
# L major viab: Leishmania major promastigote growth inhibition; inhibition, % at 10 µM; hit rate 9% among 200,000; Leishmania major promastigotes, resazurin fluorescence viability; AID 1063; in the data active = inhibition above about 50%;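 note: promastigotes grown with compound for 44 hours at 28 °C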
# S1P3 antag: antagonists of human S1P3 receptor; Q99500; CHO S1P3 NFAT-BLA reporter, FRET fluorescence, antagonist mode; inhibition, % at 4.98 µM; hit rate 0.27% among 170,000; AID 485;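 active = inhibition above the plate cutoff, the mean inhibition of test wells on that plate plus 3 SD, cut at about 28% in these data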;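 note: cells challenged with S1P at its EC80 of 0.8 µM; blue over green emission ratio from cleaved BLA substrate after 4 h stimulation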
# Numbers stand for hits; 0 = inactive; - = no result given.
SMILES,S1P4 agonist,S1P4 antag,Mdm2 ligase inh,L major viab,S1P3 antag
Cc1ccc(S(=O)(=O)N(C)c2ccc(OCC(=O)Nc3nc(-c4ccccc4)cs3)cc2)cc1,0,0,0,89,0
OCCNCc1cc(Br)ccc1OCc1ccc(Cl)cc1Cl,0,0,0,101,-
Cc1cc(C)c(OCCCON2C(=O)CCC2=O)c(Br)c1,0,0,0,0,0
Cc1nc(N(C)C)c2sc(=S)n(-c3ccccc3)c2n1,0,0,0,0,0
O=C(N/N=C/c1cccc(Oc2ccc([N+](=O)[O-])cc2[N+](=O)[O-])c1)c1cncc(Br)c1,0,0,0,0,-
COC(=O)[C@@H]1CC[C@H](C)[C@@H](c2ccc(C)cc2)N1C(=O)c1ccc(/C=N/O[C@@H](C)c2cn([C@H](CO)Cc3ccccc3)nn2)cc1,0,0,-,53,0
CC(C)Oc1ccc(CNC2CCOC(C)(C)C2)cc1 (stereo unspecified),0,0,0,86.3,0
O=[N+]([O-])c1ccc(Nc2c3ccccc3nc3ccccc23)cc1,0,0,0,57,0
CC1=NN(C(=O)c2csc(C(C)C)c2)C(O)(C(F)(F)F)C1 (stereo unspecified),0,0,0,0,0
Nc1nc2n(n1)C(c1ccccc1)CC(c1ccc(F)cc1)N2 (stereo unspecified),0,0,0,0,0
Cc1noc(C)c1COc1cccc(C(=O)Nc2ccc(OCc3ccccc3)cc2)c1,0,0,0,53.1,-
CCOc1ccc(NC(=O)CC(NCc2ccccn2)C(=O)O)cc1 (stereo unspecified),0,0,0,0,0
CCOC(=O)N1CCC(N(CCOC)C(=S)Nc2cccc(SC)c2)CC1,0,0,0,65,0
Cc1ccc(NC(=O)/C(=C/c2cccc(Br)c2)NC(=O)c2ccco2)cc1,0,0,0,90.5,0
COc1ccccc1N1CCN(C(=O)c2ccc3[nH]c4c(c3c2)CC(C)CC4)CC1 (stereo unspecified),0,0,0,99,0
O=C(O)c1cccnc1Sc1ccc(Cl)cc1,0,0,0,0,0
Cc1cc(/C=N/NC(N)=S)c(C)n1-c1cccc(Cl)c1,0,0,0,94,0
CCC(C)NS(=O)(=O)c1ccc(OC)c(Cl)c1Cl (stereo unspecified),0,0,0,0,-
CCOc1ccccc1NC(=O)C(NCC1(N2CCCCC2)CCCCC1)c1ccccc1 (stereo unspecified),0,0,0,66,0
CCOc1ccc(C(=O)Nc2cccc(-c3nc4ccccc4[nH]3)c2C)cc1[N+](=O)[O-],0,0,-,50.9,0
Cc1ccc(C#N)c(SCC(=O)Nc2nccs2)n1,0,0,0,0,0
CN(C)/N=C/c1ccc(OS(=O)(=O)c2ccccc2)cc1,0,0,0,0,0
CCOC(=O)N1CCN(CC(O)COc2ccccc2C(C)C)CC1 (stereo unspecified),0,0,0,70.1,0
CCOC(=O)N1CCC(N(CCN(C)C)C(=S)Nc2cccc(OC)c2)CC1,0,0,0,0,0
CC1Cc2ccccc2N1CC(=O)NC(=O)NC1CCCCC1 (stereo unspecified),0,0,0,92,0
SMILES,S1P4 agonist,S1P4 antag,Mdm2 ligase inh,L major viab,S1P3 antag
Cc1cc2nc(-c3ccc(SCC(=O)N4CCOCC4)nc3)[nH]c2cc1C,0,0,0,60.2,-
CCN1/C(=C/C(C)=C/c2sc3ccccc3[n+]2CC)Sc2ccccc21,0,0,0,99.8,0
CC(C)OCCCn1c(=NC(=O)c2ccncc2)c(C#N)cc2c(=O)n3ccccc3nc21,0,0,0,0,0
COc1ccccc1C(CC(=O)Nc1ccc(C)c(C)c1)c1ccc(OC(C)C)cc1 (stereo unspecified),0,0,0,51,0
Cc1ccc(S(=O)(=O)Nc2ccccc2CNc2ccc(Br)cn2)cc1,0,0,0,0,0
COc1ccc(C(=O)Nc2nnc(CCS(=O)(=O)c3ccc(C)cc3)s2)cc1,0,0,0,0,0
CC1CN(C(=O)c2ccc(COc3ccccc3Br)o2)CC(C)O1 (stereo unspecified),0,0,0,0,0
CCOC(=O)C1CCN(C(=O)C2CCN(S(=O)(=O)c3cc(Cl)ccc3Cl)CC2)CC1,0,0,0,0,0
CCc1ccc(NC(=O)c2cnc(N3CCN(c4ccccn4)CC3)c3ccccc23)cc1,0,0,0,82.1,0
Cc1ccc(-c2noc(CSc3nnc(Cc4ccccc4)n3-c3cccc(C)c3)n2)cc1,0,0,0,80,-
CN1C(=O)C(N=Nc2ccccc2C(=O)O)N(C)C1=S (stereo unspecified),0,0,0,0,0
CCOC(=O)/C(=C/C1=CC(=C/N(C)C)/C(=O)O1)C(C)=O,0,0,0,-,0
O=C(CCN1CCC(c2ccccc2)C1)c1ccc2c(c1)OCCO2 (stereo unspecified),0,0,0,101,-
COC(=O)Cc1nc(Nc2ccccc2)sc1C,0,0,0,-,0
CCOc1cc(N2CCOCC2)c(OCC)cc1NC(=O)c1c(-c2ccccc2Cl)noc1C,0,0,0,0,0
C/C(=N\NC(=S)Nc1cc(S(=O)(=O)N2CCOCC2)ccc1Cl)c1ccccc1F,0,0,0,71.5,0
O=c1oc2ccccc2nc1/C=C(\O)c1ccccc1,0,0,0,-,0
CN1CCN(c2nc(-c3ccccc3)nc(-c3ccccc3)c2C#N)CC1,0,0,0,0,0
COc1ccc(-c2noc(CSc3nnc(Cc4ccccc4)n3-c3cccc(C)c3)n2)cc1OC,0,0,0,54,0
CC(=O)c1c(C(C)=O)c(C)n(-c2nc(-c3ccc(Br)cc3)c(C)s2)c1C,0,0,0,0,-
Cc1ccccc1-n1nc(C)c2cc(C(=O)N3CCN(S(=O)(=O)c4ccc(F)cc4)CC3)sc21,0,0,0,52,0
CCCC(C)NC(=O)COc1ccc(S(=O)(=O)c2ccc(OCC(=O)NC(C)CCC)cc2)cc1 (stereo unspecified),0,0,0,0,0
CC1(C)OC(=CC=Nc2ccc(Cl)cc2)OC1(C)C,0,0,0,-,0
Cc1nc2ccc(NC(=O)c3ccc(S(=O)(=O)N4CCOCC4)cc3)cc2s1,0,0,0,0,-
CC(C)N1CCN(Cc2ccc(-c3ccccc3Cl)o2)CC1CCO (stereo unspecified),0,0,0,0,0
SMILES,S1P4 agonist,S1P4 antag,Mdm2 ligase inh,L major viab,S1P3 antag
COC(=O)C(C)N(C(=O)c1ccc(Cl)cc1)c1c(C)cccc1C (stereo unspecified),0,0,0,87.2,-
COc1ccc(C(=S)N2CCN(C)CC2)cc1Br,0,0,0,92.3,0
COc1cccc(-c2nc(Oc3cccc(C)c3C)c3ccccc3n2)c1O,0,0,0,0,0
Cc1ccc(S(=O)(=O)N2CCN(C(=O)Cn3nc(C(=O)O)c4ccccc4c3=O)CC2)cc1,0,0,0,-,0
CC(C)c1ccc(NC(=S)NC2CCN(Cc3ccccc3)CC2)cc1,0,0,-,92.2,0
CN1CCN(CCCNC(=O)c2ccc3c(c2)N(Cc2ccccc2)CCS3)CC1,0,0,0,80,0
COc1ccc(C[C@H]2CN3C(=NC[C@H]3C)N2CCNC(=O)c2ccc(C)c(Br)c2)cc1,0,0,-,53.2,0
Cc1csc(NC(=O)C2CCCN(S(=O)(=O)c3ccc(Br)s3)C2)n1 (stereo unspecified),0,0,0,61,-
CC(Sc1nnc(-c2ccc(Cl)cc2Cl)n1Cc1ccccc1)C(=O)Nc1nccs1 (stereo unspecified),0,0,0,65,-
COC(=O)CSc1nnc([C@H](CC(C)C)NC(=O)OC(C)(C)C)o1,0,0,0,0,0
